Measured values: ChEMBL document CHEMBL5034013, “Discovery of VNRX-7145 (VNRX-5236 Etzadroxil): An Orally Bioavailable β-Lactamase Inhibitor for Enterobacterales Expressing Ambler Class A, C, and D Enzymes” (J Med Chem, 2021)

How the values were obtained:
[1] = Oral bioavailability in rat at 10 mg/kg administered as cassette dose measured by UPLC-MS/MS; type: ADME, organism-based; details: in vivo
Outline: (§1)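 Ester prodrugs are given to rats by oral gavage, some as a cassette with another ester. F is the percent absolute oral bioavailability of the parent, corrected for the MW difference between prodrug and parent.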

Klebsiella pneumoniae [2] = experiment: Antibacterial activity against Klebsiella pneumoniae expressing OXA-48 assessed as concentration required to restore ceftibuten activity incubated for 16 to 20 hrs in presence of 1 ug/ml ceftibuten by broth microdilution method; type: functional; details: time 16-20 hrs
Escherichia coli [3] = experiment: Antibacterial activity against Escherichia coli expressing CTX-M-15/TEM-1 assessed as concentration required to restore ceftibuten activity incubated for 16 to 20 hrs in presence of 1 ug/ml ceftibuten by broth microdilution method; type: functional; details: time 16-20 hrs
Klebsiella pneumoniae [4] = experiment: Antibacterial activity against Klebsiella pneumoniae 156309 expressing SHV-11/TEM-1/KPC-2 assessed as concentration required to restore ceftibuten activity incubated for 16 to 20 hrs in presence of 1 ug/ml ceftibuten by broth microdilution method; type: functional; details: time 16-20 hrs
Escherichia coli [5] = experiment: Antibacterial activity against Escherichia coli 786978 expressing KPC assessed as concentration required to restore ceftibuten activity incubated for 16 to 20 hrs in presence of 1 ug/ml ceftibuten by broth microdilution method; type: functional; details: time 16-20 hrs
Escherichia coli [6] = experiment: Antibacterial activity against Escherichia coli 664507 expressing OXA-48 assessed as concentration required to restore ceftibuten activity incubated for 16 to 20 hrs in presence of 1 ug/ml ceftibuten by broth microdilution method; type: functional; details: time 16-20 hrs
Outline: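 Tested against a 25-strain challenge panel of clinical E. coli and K. pneumoniae isolates carrying ESBL (n = 5), KPC (n = 11), class C (n = 4) or OXA-48 (n = 5) β-lactamases. Ceftibuten was held at 1 μg/mL while the BLI concentration varied. The read-out was the BLI concentration that rescued ceftibuten activity.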

Klebsiella pneumoniae [7] = experiment: Antibacterial activity against Klebsiella pneumoniae 196477 expressing AmpC/CMY-2/TEM-1/CTX-M-15 assessed as concentration required to restore ceftibuten activity incubated for 16 to 20 hrs in presence of 1 ug/ml ceftibuten by broth microdilution method; type: functional; details: time 16-20 hrs
Klebsiella pneumoniae [8] = experiment: Antibacterial activity against Klebsiella pneumoniae expressing SHV-12/TEM-1 assessed as concentration required to restore ceftibuten activity incubated for 16 to 20 hrs in presence of 1 ug/ml ceftibuten by broth microdilution method; type: functional; details: time 16-20 hrs
[9] = Inhibition of bacterial beta-lactamase SHV-5 using cefotaxime as substrate preincubated for 15 mins followed by substrate addition and measured after 10 mins by spectrophotometric analysis; set-up: species or system Bacteria
Outline: (§2)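 IC50 is the mean of duplicate runs on separate days. A run was repeated automatically if it differed by more than 20% from the previous result.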

[10] = Inhibition of bacterial beta-lactamase AmpC using nitrocefin as substrate preincubated for 15 mins followed by substrate addition and measured after 10 mins by spectrophotometric analysis; set-up: species or system Bacteria; outline: as §2
[11] = Inhibition of bacterial beta-lactamase OXA-48 using nitrocefin as substrate preincubated for 15 mins followed by substrate addition and measured after 10 mins by spectrophotometric analysis; set-up: species or system Bacteria; outline: as §2
[12] = Inhibition of bacterial beta-lactamase KPC-2 using imipenem as substrate preincubated for 15 mins followed by substrate addition and measured after 10 mins by spectrophotometric analysis; set-up: species or system Bacteria; outline: as §2
Escherichia coli [13] = experiment: Antibacterial activity against Escherichia coli J53 expressing SHV-5/TEM-1/AmpC assessed as concentration required to restore ceftibuten activity incubated for 16 to 20 hrs in presence of 1 ug/ml ceftibuten by broth microdilution method; type: functional; details: time 16-20 hrs
[14] = Oral bioavailability in rat at 3 mg/kg administered as cassette dose measured by UPLC-MS/MS; type: ADME, organism-based; details: in vivo; outline: as §1
[15] = 10 mg/kg, in the assay text read “measured” for “administered as cassette dose measured”

bioavailability [1]	SMILES	Activity (Klebsiella pneumoniae [2])	Activity (Escherichia coli [3])	Activity (Klebsiella pneumoniae [4])	Activity (Escherichia coli [5])	Activity (Escherichia coli [6])	Activity (Klebsiella pneumoniae [7])	Activity (Klebsiella pneumoniae [8])	IC50 [9]	IC50 [10]	IC50 [11]	IC50 [12]	Activity (Escherichia coli [13])	also measured
24%	CCC(=O)N[C@H]1Cc2cccc(C(=O)OCOC(=O)OC3CCCC3)c2OB1O	–	–	–	–	–	–	–	–	–	–	–	–	–
28%	CCOC(C)(C)C(=O)OCOC(=O)c1cccc2c1OB(O)[C@@H](NC(=O)CC)C2	–	–	–	–	–	–	–	–	–	–	–	–	–
19%	CCC(=O)N[C@H]1Cc2cccc(C(=O)OCOC(=O)C3CCCC3)c2OB1O	–	–	–	–	–	–	–	–	–	–	–	–	–
23%	CCC(=O)N[C@H]1Cc2cccc(C(=O)OCOC(=O)OC(C)C)c2OB1O	–	–	–	–	–	–	–	–	–	–	–	–	–

Further lines, the compound ahead of its results:

SMILES	bioavailability [1]	Activity (Klebsiella pneumoniae [2])	Activity (Escherichia coli [3])	Activity (Klebsiella pneumoniae [4])	Activity (Escherichia coli [5])	Activity (Escherichia coli [6])	Activity (Klebsiella pneumoniae [7])	Activity (Klebsiella pneumoniae [8])	IC50 [9]	IC50 [10]	IC50 [11]	IC50 [12]	Activity (Escherichia coli [13])	also measured
CCC(=O)N[C@H]1Cc2cccc(C(=O)OCOC(C)=O)c2OB1O	10%	–	–	–	–	–	–	–	–	–	–	–	–	–
N#CCCC(=O)N[C@H]1Cc2cccc(C(=O)O)c2OB1O	–	2 µg/mL	0.12 µg/mL	2 µg/mL	0.5 µg/mL	0.12 µg/mL	0.03 µg/mL	0.06 µg/mL	12 nM	14 nM	687 nM	33 nM	0.03 µg/mL	–
CC(=O)CCC(=O)N[C@H]1Cc2cccc(C(=O)OCOC(=O)C(C)(C)C)c2OB1O	–	–	–	–	–	–	–	–	–	–	–	–	–	bioavailability [1, 15]: 95%
CCC(=O)N[C@H]1Cc2cccc(C(=O)OCOC(=O)OC(CC)CC)c2OB1O	33%	–	–	–	–	–	–	–	–	–	–	–	–	–
CCCC(=O)N[C@H]1Cc2cccc(C(=O)O)c2OB1O	–	1 µg/mL	0.12 µg/mL	1 µg/mL	0.5 µg/mL	0.25 µg/mL	0.03 µg/mL	0.12 µg/mL	36 nM	9 nM	426 nM	93 nM	0.016 µg/mL	–
CS(=O)(=O)NCCC(=O)N[C@H]1Cc2cccc(C(=O)O)c2OB1O	–	2 µg/mL	0.12 µg/mL	1 µg/mL	0.5 µg/mL	0.03 µg/mL	0.03 µg/mL	0.016 µg/mL	12 nM	5 nM	4670 nM	28 nM	0.016 µg/mL	–
CC(C)(C)C(=O)OCOC(=O)c1cccc2c1OB(O)[C@@H](NC(=O)CCNS(C)(=O)=O)C2	–	–	–	–	–	–	–	–	–	–	–	–	–	bioavailability [14]: < 5%
CCOC(=O)c1cccc2c1OB(O)[C@@H](NC(=O)CCNS(N)(=O)=O)C2	–	–	–	–	–	–	–	–	–	–	–	–	–	bioavailability [14]: < 5%
CCOC(=O)c1cccc2c1OB(O)[C@@H](NC(=O)CCC(N)=O)C2	–	–	–	–	–	–	–	–	–	–	–	–	–	bioavailability [14]: < 5%
O=C(CCC(F)(F)F)N[C@H]1Cc2cccc(C(=O)O)c2OB1O	–	8 µg/mL	1 µg/mL	2 µg/mL	1 µg/mL	0.25 µg/mL	0.5 µg/mL	0.06 µg/mL	8 nM	9 nM	1620 nM	43 nM	0.03 µg/mL	–
NC(=O)CCC(=O)N[C@H]1Cc2cccc(C(=O)O)c2OB1O	–	0.5 µg/mL	0.12 µg/mL	2 µg/mL	1 µg/mL	0.06 µg/mL	0.016 µg/mL	0.12 µg/mL	514 nM	6 nM	1790 nM	69 nM	2 µg/mL	–
CCCC(=O)N[C@H]1Cc2cccc(C(=O)OCOC(=O)C(C)(C)C)c2OB1O	–	–	–	–	–	–	–	–	–	–	–	–	–	F ([14]; 3 mg/kg): 31%
C#CCCC(=O)N[C@H]1Cc2cccc(C(=O)O)c2OB1O	–	4 µg/mL	0.25 µg/mL	2 µg/mL	1 µg/mL	0.5 µg/mL	0.06 µg/mL	0.06 µg/mL	17 nM	6 nM	627 nM	31 nM	1 µg/mL	–
CCOC(=O)c1cccc2c1OB(O)[C@@H](NC(=O)CC)C2	–	–	–	–	–	–	–	–	–	–	–	–	–	bioavailability [14]: < 5%
CC(C)(C)C(=O)OCOC(=O)c1cccc2c1OB(O)[C@@H](NC(=O)CCC#N)C2	–	–	–	–	–	–	–	–	–	–	–	–	–	bioavailability [1, 15]: 20%
CC(C)(C)C(=O)OCOC(=O)c1cccc2c1OB(O)[C@@H](NC(=O)CCC(N)=O)C2	–	–	–	–	–	–	–	–	–	–	–	–	–	bioavailability [14]: < 5%
NS(=O)(=O)CCC(=O)N[C@H]1Cc2cccc(C(=O)O)c2OB1O	–	2 µg/mL	0.25 µg/mL	2 µg/mL	1 µg/mL	0.12 µg/mL	0.03 µg/mL	0.06 µg/mL	8 nM	3 nM	8550 nM	35 nM	0.12 µg/mL	–
CC(F)(F)CCC(=O)N[C@H]1Cc2cccc(C(=O)O)c2OB1O	–	4 µg/mL	0.5 µg/mL	4 µg/mL	1 µg/mL	0.25 µg/mL	0.12 µg/mL	0.03 µg/mL	–	7 nM	2390 nM	41 nM	0.03 µg/mL	–
CCC(=O)N[C@H]1Cc2cccc(C(=O)OCOC(=O)C(C)C)c2OB1O	38%	–	–	–	–	–	–	–	–	–	–	–	–	–
